Measured values taken from ChEMBL document CHEMBL1764975, “A new DNA gyrase inhibitor subclass of the cyclothialidine family based on a bicyclic dilactam-lactone scaffold. Synthesis and antibacterial properties” (J Med Chem, 2011).
Converted amounts (≈) assume the structure as drawn.

Experiments:
Staphylococcus aureus [1] = experiment: (§1) Antimicrobial activity against Staphylococcus aureus Smith after 18 hrs by agar dilution method; assay type: functional
In short: (§2)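 Agar dilution on Mueller-Hinton medium, inoculum 10⁴ CFU/spot; MIC is the minimum inhibitory concentration against the named strain.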

Staphylococcus aureus [2] = experiment: Antimicrobial activity against Staphylococcus aureus Smith infected in iv dosed septicaemia Swiss albino mouse model after 4 days; assay type: functional; conditions: 96 h
In short: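 Septicaemia model in mice infected with S. aureus Smith, compound given iv. In experiments with 0-1 survivors among 5-10 control mice, ED₅₀ (mg/kg) taken as lowest dose giving 3-5 survivors out of 5 infected mice.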

Escherichia coli [3] = experiment: Inhibition of Escherichia coli DNA gyrase A2B2 complex after 30 mins by supercoiling assay
[4] = Octanol-water partition coefficient, log D of the compound at pH 7.4 by shake-flask method; assay type: physicochemical
In short: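 Octanol/water partition measured by shake-flask at pH 7.4.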

Staphylococcus aureus [5] = experiment: Antimicrobial activity against Staphylococcus aureus ATCC 25923 after 18 hrs by agar dilution method; assay type: functional; conditions: ATCC 25923, 18 h; in short: as §2
[6] = tested on: Staphylococcus epidermidis; experiment: Antimicrobial activity against Staphylococcus epidermidis 16/2 after 18 hrs by agar dilution method; assay type: functional; conditions: 16/2, 18 h; in short: as §2
Enterococcus faecalis = experiment: Antimicrobial activity against Enterococcus faecalis 6 after 18 hrs by agar dilution method; conditions: Enterococcus faecalis, 6, 18 h
Escherichia coli [7] = experiment: Antimicrobial activity against Escherichia coli 25922 after 18 hrs by agar dilution method; assay type: functional; conditions: Escherichia coli, 25922, 18 h; in short: as §2
Streptococcus pyogenes = experiment: Antimicrobial activity against Streptococcus pyogenes b15 after 18 hrs by agar dilution method; assay type: functional; conditions: b15, 18 h; in short: as §2
Staphylococcus aureus [8] = experiment: as §1; assay type: functional; in short: as §2; remark: listed apart in the source
[9] = tested on: Stenotrophomonas maltophilia; experiment: Antimicrobial activity against Xanthomonas maltophilia IAC 739 after 18 hrs by agar dilution method; assay type: functional; conditions: IAC 739, 18 h; in short: as §2

Row | SMILES | MIC (Staphylococcus aureus [1]) | ED50 (Staphylococcus aureus [2]) | MNEC (Escherichia coli [3]) | other results
1 | COc1cc(O)c2c(c1C)C(=O)OC[C@@H](CO)CCC(=S)N[C@H](c1nc(C)no1)CSC2 | 1 µg/mL (≈ 2.08 µM) | > 25 mg/kg | 0.05 µg/mL | –
2 | COc1cc(O)c2c(c1Br)C(=O)OCC(=O)NCC(=S)N[C@H](c1nc(C)no1)CSC2 | 0.12 µg/mL (≈ 0.226 µM) | 12.5 mg/kg | 0.05 µg/mL | logD [4]: 2.61; MIC (Staphylococcus aureus [5]): 0.25 µg/mL (≈ 0.47 µM); MIC [6]: < 0.12 µg/mL; MIC (Enterococcus faecalis): < 0.12 µg/mL; MIC (Escherichia coli [7]): > 64 µg/mL; MIC (Streptococcus pyogenes): 0.12 µg/mL (≈ 0.226 µM); MIC (Staphylococcus aureus [8]): < 0.12 µg/mL; MIC [9]: 0.25 µg/mL (≈ 0.47 µM)
3 | COc1cc(O)c2c(c1C)C(=O)OC[C@H](CO)CCC(=O)N[C@H](c1nc(C)no1)CSC2 | 8 µg/mL (≈ 17.2 µM) | – | 0.005 µg/mL | –
4 | COc1cc(O)c2c(c1Br)C(=O)OCCCCC(=S)N[C@H](c1nc(CN)no1)CSC2.Cl | 0.5 µg/mL | 12.5 mg/kg | 0.05 µg/mL | –
5 | COC(=O)[C@@H]1CSCc2c(O)cc(OC)c(C)c2C(=O)OCCOCC(=S)N1 | 2.37 µg/mL (≈ 5.52 µM) | – | 0.1 µg/mL | –
6 | COc1cc(O)c2c(c1C)C(=O)OC[C@@H](CO)CCC(=O)N[C@H](c1nc(C)no1)CSC2 | 64 µg/mL (≈ 137 µM) | – | 0.1 µg/mL | –
7 | COc1cc(O)c2c(c1Br)C(=O)OCC(=O)NCC(=O)N[C@H](c1nc(CO)no1)CSC2 | 32 µg/mL (≈ 60.2 µM) | – | 0.02 µg/mL | –
8 | COc1cc(O)c2c(c1Br)C(=O)OCCN(C(=O)C1CC1)CC(=O)N[C@H](c1nc(C)no1)CSC2 | 8 µg/mL (≈ 14 µM) | – | 0.1 µg/mL | –
9 | COc1cc(O)c2c(c1Br)C(=O)OCCN(S(C)(=O)=O)CC(=O)N[C@H](c1nc(C)no1)CSC2 | 64 µg/mL (≈ 110 µM) | – | 0.1 µg/mL | –
10 | COc1cc(O)c2c(c1Cl)C(=O)OCCCCC(=S)N[C@H](c1nc(C)no1)CSC2 | 0.25 µg/mL (≈ 0.53 µM) | – | 0.002 µg/mL | –
11 | COc1cc(O)c2c(c1C)C(=O)OCC(=S)NCC(=S)N[C@H](c1nc(C)no1)CSC2 | 0.5 µg/mL (≈ 1.04 µM) | – | 0.002 µg/mL | –
12 | COc1cc(O)c2c(c1C)C(=O)OCC(=O)NCC(=S)N[C@H](c1nc(C)no1)CSC2 | 0.5 µg/mL (≈ 1.07 µM) | 25 mg/kg | 0.001 µg/mL | logD [4]: 2.32; MIC (Staphylococcus aureus [5]): 1 µg/mL (≈ 2.14 µM); MIC [6]: < 0.12 µg/mL; MIC (Enterococcus faecalis): 0.5 µg/mL (≈ 1.07 µM); MIC (Escherichia coli [7]): > 64 µg/mL; MIC (Staphylococcus aureus [8]): 0.5 µg/mL (≈ 1.07 µM); MIC [9]: 4 µg/mL (≈ 8.57 µM)
13 | COc1cc(O)c2c(c1Br)C(=O)OCC(=O)NCC(=O)N[C@H](c1nc(CNC(C)C)no1)CSC2.Cl | 16 µg/mL | – | 0.02 µg/mL | –
14 | COc1cc(O)c2c(c1C)C(=O)O[C@H](CO)CCCC(=S)N[C@H](c1nc(CN)no1)CSC2 | 32 µg/mL (≈ 64.4 µM) | – | 0.005 µg/mL | –
15 | COc1cc(O)c2c(c1Br)C(=O)OCC(=O)N(C)CC(=O)N[C@H](c1nc(C)no1)CSC2 | 2 µg/mL (≈ 3.78 µM) | > 12.5 mg/kg | 0.05 µg/mL | –
16 | COc1cc(O)c2c(c1Br)C(=O)O[C@H](c1ccccc1)C(=O)NCC(=S)N[C@H](c1nc(C)no1)CSC2 | 0.5 µg/mL (≈ 0.823 µM) | > 25 mg/kg | 1 µg/mL | –
17 | COc1cc(O)c2c(c1Br)C(=O)O[C@H](C)C(=O)NCC(=O)N[C@H](c1nc(C)no1)CSC2 | 2 µg/mL (≈ 3.78 µM) | > 12.5 mg/kg | 0.05 µg/mL | –
18 | COc1cc(O)c2c(c1Cl)C(=O)OCCCCC(=S)N[C@H](c1nc(CN)no1)CSC2.Cl | 0.12 µg/mL | 6 mg/kg | 0.002 µg/mL | logD [4]: 1.89; MIC (Staphylococcus aureus [5]): 0.5 µg/mL; MIC [6]: < 0.12 µg/mL; MIC (Enterococcus faecalis): < 0.12 µg/mL; MIC (Escherichia coli [7]): 64 µg/mL; MIC (Streptococcus pyogenes): 0.25 µg/mL; MIC (Staphylococcus aureus [8]): 0.12 µg/mL; MIC [9]: 4 µg/mL
19 | COc1cc(O)c2c(c1C)C(=O)OCC(=S)NCC(=O)N[C@H](c1nc(C)no1)CSC2 | 2 µg/mL (≈ 4.29 µM) | > 25 mg/kg | 0.005 µg/mL | –
20 | COc1cc(O)c2c(c1Br)C(=O)O[C@H](c1ccccc1)C(=O)NCC(=O)N[C@H](c1nc(C)no1)CSC2 | > 64 µg/mL | – | 0.2 µg/mL | –
21 | COc1cc(O)c2c(c1Br)C(=O)OCCNCC(=O)N[C@H](c1nc(C)no1)CSC2.Cl | 1 µg/mL | 25 mg/kg | 0.01 µg/mL | –
22 | COc1cc(O)c2c(c1C)C(=O)OC[C@H](CO)CCC(=S)N[C@H](c1nc(C)no1)CSC2 | 0.5 µg/mL (≈ 1.04 µM) | 12.5 mg/kg | 0.002 µg/mL | –
23 | COc1cc(O)c2c(c1Br)C(=O)OCC(=O)NCC(=S)N[C@H](c1nc(CNC(C)C)no1)CSC2.Cl | 0.5 µg/mL | 12 mg/kg | 0.02 µg/mL | MIC (Staphylococcus aureus [5]): 1 µg/mL; MIC [6]: < 0.12 µg/mL; MIC (Enterococcus faecalis): 0.25 µg/mL; MIC (Escherichia coli [7]): > 64 µg/mL; MIC (Streptococcus pyogenes): 0.25 µg/mL; MIC (Staphylococcus aureus [8]): 0.5 µg/mL; MIC [9]: 16 µg/mL
